Screening data deposited in PubChem BioAssay by several laboratories.
Only some compounds are listed: those with a hit (about 2.1% of all), similar ones and a draw of the others.
GRK2 inh = compounds blocking aptamer binding on GRK2 – biochemical, human GRK2, bead flow cytometry, HTS, primary screen | 330,000 tested, 0.59% active | AID 488847, 2010 | Beta-adrenergic receptor kinase 1 (Homo sapiens), P25098 | inhibition of aptamer binding, % at 10 µM | FAM-aptamer displacement from GRK2;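 active = inhibition of aptamer binding above 40%, roughly 3 SD of noise, on plates passing a quality check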;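 also: median bead fluorescence of bound FAM aptamer so fluorescent compounds give negative values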
SUMO1 PPI mod = modulators of SUMO1 protein-protein interactions, primary screen, biochemical, uHTS; Small ubiquitin-related modifier 1 (Homo sapiens), P63165; SUMO1 binding to a labelled peptide, TR-FRET, 1 h; inhibition, % at 20 µM; 360,000 tested, 0.33% active; in the data active = inhibition above about 37%
Target sequence (P63165 whole entry, looked up): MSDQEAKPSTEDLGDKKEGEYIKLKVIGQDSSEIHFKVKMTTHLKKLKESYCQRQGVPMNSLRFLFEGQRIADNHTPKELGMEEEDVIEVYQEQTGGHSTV
LMPTP block = LMPTP phosphatase inhibitors, primary screen, biochemical, fluorescence intensity, uHTS; Low molecular weight phosphotyrosine protein phosphatase (Homo sapiens), P24666; recombinant LMPTP-A, OMFP fluorogenic substrate; inhibition, % at 20 µM; 360,000 tested, 0.22% active;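 active = compounds that cut the enzyme signal by at least half of the control window in the single-dose screen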;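 also: plate controls were DMSO wells with enzyme plus substrate for no effect and substrate without enzyme for full effect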
Target sequence (P24666 whole entry, looked up): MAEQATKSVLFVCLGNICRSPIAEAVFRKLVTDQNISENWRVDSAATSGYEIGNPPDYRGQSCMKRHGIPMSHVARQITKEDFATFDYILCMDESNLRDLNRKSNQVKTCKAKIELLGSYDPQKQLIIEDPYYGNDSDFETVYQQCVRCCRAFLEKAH
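Assay system: LMPTP-A, protein tyrosine phosphatase of low molecular weight / Medium: pH 6.0 Bis-Tris buffer with DTT and Triton X-100 / Schedule: 50 min enzyme reaction at room temperature, protected from light / Measured by: endpoint fluorescence intensity from OMFP dephosphorylation / Read-out basis: % inhibition relative to no-enzyme and uninhibited control wells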
Scp1 inh = Scp-1 phosphatase inhibitors, primary screen, biochemical, colorimetric, uHTS. Carboxy-terminal domain RNA polymerase II polypeptide A small phosphatase 1 (Homo …. Recombinant Scp1, phosphopeptide, malachite green phosphate absorbance. inhibition, % at 20 µM. 340,000 tested, 0.88% active;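 active = inhibition above about 50% at 20 µM, limit read from the data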;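 also: plate controls were DMSO wells with enzyme for no effect and wells lacking enzyme for full effect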
Target sequence (Q9GZU7 76-261 limits assumed): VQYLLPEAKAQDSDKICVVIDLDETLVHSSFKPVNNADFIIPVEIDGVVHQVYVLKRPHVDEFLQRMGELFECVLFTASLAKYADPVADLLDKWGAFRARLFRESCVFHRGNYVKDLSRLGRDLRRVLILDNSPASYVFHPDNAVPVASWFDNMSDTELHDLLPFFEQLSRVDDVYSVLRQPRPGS
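Test system: SCP-1 phosphatase catalytic domain, residues 76-261 | Compound dosing: One concentration, 20 µM, with 1.0% DMSO | Schedule: 45 min room-temperature reaction, 5 min colour, 30 min stabiliser | Detection: Absorbance at 630 nm | Read-out basis: % inhibition of SCP-1 phosphate liberation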
DNMT1 inh = human DNMT1 methyltransferase inhibitors, primary screen, biochemical, molecular beacon, fluorescence, HinP1I cleavage, uHTS; DNA (cytosine-5)-methyltransferase 1 (Homo sapiens), P26358; inhibition (reported as % activation of signal), % at 10 µM; 360,000 tested, 0.83% active; in the data active = inhibition above about 50%
STEP inh = STEP phosphatase inhibitors, primary screen, biochemical, fluorescence intensity, uHTS. recombinant STEP, OMFP fluorogenic substrate. inhibition, % at 20 µM. 360,000 tested, 0.25% active;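 active = inhibition at 20 µM, scaled per plate between control wells, above about 37%, limit read from the data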;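 also: 0% = DMSO with enzyme and substrate and 100% = substrate only without enzyme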
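Material: STEP (striatal-enriched tyrosine phosphatase) enzyme, cell-free; Compound dosing: 20 µM single dose in 1% DMSO; Technique: fluorescence read at 480 nm ex / 540 nm em; Times: reaction 20 min, ambient temperature; Medium: 50 mM Bis-Tris pH 6.0 with 2.5 mM DTT and 0.005% Tween 20; Also added: OMFP at 25 µM.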
DNMT1 interf DR = spectral interference with molecular beacon fluorescence, dose response, artefact control for DNMT1 inhibitor project, biochemical, fluorescent molecular beacon; shares compounds with DNMT1 inh; spectral interference counter-screen; IC50, µM; 200 tested, under 10 active; call rule not given here
DNMT1 inh conf = DNMT1 methyltransferase inhibitor retest, confirmation, biochemical, molecular beacon, fluorescence, single concentration; shares compounds with DNMT1 inh; DNMT1 molecular beacon HinP1I cleavage; inhibition, % at 10 µM; 2,300 tested, 8% active;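 active = average inhibition of at least 30% in the single-concentration confirmation test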
Beacon interf = shows spectral interference in the DNMT1 beacon assay; shares compounds with DNMT1 inh; DNMT1 molecular beacon spectral interference counterscreen, fluorescence 485/520; activation (fluorescence interference), % at 10 µM; 2,300 tested, 1% active; AID 602387;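 active = activation of at least 30% at 10 µM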;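 also: DNMT1 catalytic domain with a HinP1I cleavage step and a FAM/dabcyl DNA beacon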
* = called active by the depositor; . = no result shown; ! = not confirmed by another sample.

SMILES | GRK2 inh | SUMO1 PPI mod | LMPTP block | Scp1 inh | DNMT1 inh | STEP inh | DNMT1 inh conf | Beacon interf | others
COC(=O)c1cc(C#N)c(=O)[nH]c1C | 0 | -2 | -1 | -4 | 89* | 1 | 7 | 5
C=CCn1c(SCC(=O)NC2CCCC2)nc2scc(-c3ccco3)c2c1=O | 1 | 3 | 6 | 1 | 52* | 10 | 2 | 3
COc1ccc(C(CNC(=O)CCNS(=O)(=O)c2ccccc2)N2CCOCC2)cc1 (stereo not drawn) | . | -108 | -12 | . | -32 | -1 | . | .
CC1=NOC(=O)/C1=C\c1ccc(-c2cc(Cl)ccc2Cl)o1 | 0 | 48* | 0 | 11 | 81* | 1 | 4 | -8
CC[n+]1c(/C=C/Nc2ccccc2)oc2ccc(OC)cc21 | 0 | -9 | 0 | -3 | -1 | -2 | . | .
CC(C)C[C@@H]1NC(=O)[C@H](Cc2ccccc2)N(C)C(=O)[C@H](C)NC(=O)c2ccccc2NC(=O)[C@H](Cc2ccc(O)cc2)N(C)C1=O | 0 | 4 | 1 | 7 | 79* | 1 | 3 | 6
Cc1ccc(/C=C2\C(=O)ON=C2c2ccccc2)o1 | 0 | -6 | -1 | -5 | 1 | -2 | . | .
COc1ccc(S(=O)(=O)N2CCCCCC2)cc1NC(=O)CN1C(=O)NC(C)(c2ccccc2)C1=O (stereo not drawn) | 2 | 1 | 1 | 5 | -3 | 0 | . | .
CCN(CC)C(=O)CC(c1cc(OC)c(OC)c(OC)c1)c1c(OC)cc(OC)c2c(-c3ccccc3)cc(=O)oc12 (stereo not drawn) | 9 | -6 | 18 | 71* | 84* | 3 | 8 | 6
CCn1cc(Br)c(C(=O)Nc2sc3c(c2C(N)=O)CCCC3)n1 | 0 | 4 | 9 | -7 | 68* | 2 | 2 | -3
O=C(NC(=S)NNS(=O)(=O)c1ccc(Cl)cc1)c1cccnc1 | 5 | 4 | 1 | 1 | 0 | -1 | . | .
O=C(COc1ccc(Cl)cc1Cl)Nc1ccc(C(=O)Nc2ccccc2C(=O)O)cc1 | 0 | 41* | 14 | 30 | 84* | 11 | 18 | 5
C=C(C)C(=O)Nc1cccc(C2=NOC3(C2)C[C@H](C(N)=O)N(C(=O)CC)C3)c1 (stereo partly drawn) | 72* | 62* | 0 | 64* | 99* | 3 | 55* | 1 | DNMT1 interf DR=>99
COc1cc2c(C#N)c(N3CCCCC3)nc(N)c2c(N)n1 | 0 | 52* | 9 | 1 | 65* | 6 | 8 | 9
Cc1cc(C(=O)N/N=C/c2cc(Br)cc(Br)c2OC(=O)c2ccccc2)n[nH]1 | 2 | . | . | . | . | . | . | .
O=C(Nc1cccnc1Cl)c1cc2c(s1)-c1ccccc1OC2 | 2 | -7 | 0 | -6 | 12 | -3 | . | .
Cn1c2ccccc2c2c(=O)oc3ccccc3c21 | 0 | -2 | 8 | 1 | 52* | 4 | 29 | -2 | DNMT1 interf DR=>99
COc1ccc(N(CC(=O)NCc2ccccc2)C(=O)Cn2nnc(-c3ccccc3F)n2)cc1OC | 4 | -4 | -1 | -1 | -1 | 6 | . | .
Cc1ccc2oc(-c3cccc(NC(=S)NC(=O)c4cccs4)c3)nc2c1 | 4 | -1 | -2 | -4 | 6 | 0 | . | .
COC(=O)/C(=C\c1ccc([N+](=O)[O-])o1)NC(=O)c1ccccc1 | 0 | -20 | 0 | -3 | 5 | 2 | . | .
CC1(C(=O)NCC2CCOCC2)Cc2c(-c3cccc(C(F)(F)F)c3)ccnc2O1 (stereo not drawn) | . | -4 | -1 | . | 84* | 1 | 7 | 7
CCOC(=O)C1CCCN(C(=O)c2cc(-c3ccncc3)nc3ccccc23)C1 (stereo not drawn) | 0 | 1 | -1 | -9 | 0 | 3 | . | .
CCOC(=O)c1c(NC(=O)CCS(=O)(=O)c2ccccc2)sc2c1CCN(C(C)C)C2 | 0 | -2 | 2 | -5 | -2 | -1 | . | .
CCOc1cccc2cc(-c3cn4cc(C)ccc4n3)c(=O)oc12 | 0 | -20 | 19 | -1 | 70* | -1 | 1 | -5
CC1(C)CC(O)(CNCc2ccc3c(c2)OCO3)CCO1 (stereo not drawn) | 0 | 1 | -2 | -2 | 0 | -3 | . | .
SMILES | GRK2 inh | SUMO1 PPI mod | LMPTP block | Scp1 inh | DNMT1 inh | STEP inh | DNMT1 inh conf | Beacon interf | others
CC1(C)Cc2c(C#N)c(NCCCO)nc(-c3ccccc3)c2CO1 | 1 | 1 | 2 | -9 | 66* | -5 | -1 | 4
COc1cccc(N2CCN(c3ccc([N+](=O)[O-])cn3)CC2)c1 | 3 | -13 | 0 | 2 | 0 | -2 | . | .
CCOC(=O)C1=C(C)N(C[C@@H]2CC[C@@H](Cc3ccc(-c4ccccc4)cc3)O2)C(=O)NC1c1ccc(C(F)(F)F)cc1 (stereo partly drawn) | 4 | 1 | 3 | -1 | -7 | 0 | . | .
COc1ccc(CNC(=O)Cn2ccc(NC(=O)OCc3ccccc3)nc2=O)cc1 | 2 | 3 | -1 | 10 | 2 | 0 | . | .
CCCCCn1c(=NC(C)=O)c(C#N)cc2c(=O)n3ccccc3nc21 | 3 | -12 | 18 | 2 | 78* | 0 | 2 | 2
Cc1[nH]nc2c(=S)[nH]c(=O)[nH]c12 | . | -17 | -6 | . | 4 | -2 | . | .
CCOC(=O)C1=C(C)N(C[C@@H]2CC[C@@H](Cc3ccc(-c4ccccc4)cc3)O2)C(=O)NC1c1ccc(SCc2ccco2)c([N+](=O)[O-])c1 (stereo partly drawn) | 5 | 6 | 6 | 35 | 94* | 1 | 6 | -4
Cc1cc(C)c2oc(-c3ccc(C)c(NC(=S)NC(=O)c4cccs4)c3)nc2c1 | 0 | 0 | 2 | -2 | 51* | 2 | 5 | -6
Cc1ccccc1-c1ccc(=O)n(CC(=O)Nc2ccc(-n3cnnn3)cc2)n1 | 0 | -2 | 0 | 6 | 90* | 1 | 1 | 2
